According to ChEMBL document CHEMBL2034865, “Cytotoxic alkaloids from Fusarium incarnatum associated with the mangrove tree Aegiceras corniculatum” (2012):

How the values were obtained:
Format in all cases: functional
[1] = tested on: HUVEC; assay: Antiproliferative activity against HUVEC cells; conditions: Homo sapiens
How it was run: (§1)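 HUVEC and K562 (DSM ACC 10) cells were exposed to compounds and growth was scored against untreated controls. The readout is GI50, the concentration that cuts growth of treated cells to half that of untreated cells.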

[2] = tested on: K562; assay: Antiproliferative activity against human K562 cells; how it was run: as §1
[3] = tested on: HeLa; assay: Cytotoxicity against human HeLa cells
How it was run: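 HeLa cervix carcinoma cells (DSM ACC 57) were treated with compounds. The readout is CC50, the concentration that kills 50% of treated cells.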

Row | Structure (SMILES) | GI50 [1] [µM] | GI50 [2] [µM] | CC50 [3] [µM]
1 | C/C=C(\C)C(=O)NCC(C)C | > 300 | > 300 | > 300
2 | CC(=O)N1CCc2c([nH]c3ccccc23)C1 | 41.1 | 33.3 | 23.8
3 | CC1=CC(=O)/C(=C(\C)N)C(=O)O1 | 68.2 | 9 | 104
4 | CC1=CC(=O)/C(=C(\C)NCCc2ccc(O)cc2)C(=O)O1 [FUSAMINE] | 37.3 | 37.6 | 23.3
5 | O=C(CO)c1cccn1CCc1ccc(O)cc1 [FUSARINE] | > 200 | > 200 | > 200
6 | Cc1ccc(NC(=O)c2ccc(CN3CCN(C)CC3)cc2)cc1Nc1nccc(-c2cccnc2)n1 [IMATINIB] | 18.5 | 0.17 | 65.8
